Rows were chosen to be rich in hits. Some 1.3% of all compounds tested hit in one or more screens of this group.
TDP2 inh – TDP2 (human) inhibition, absorbance primary screen | recombinant TDP2, T5PNP hydrolysis, p-nitrophenol absorbance 415 nm | inhibition, % at 12.8 µM | 370,000 tested, 0.34% active | AID 720702;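 active means inhibition above the mean of all tested compounds plus 3 SD, set per campaign, cut at about 25% in these data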;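 further: 0% = DMSO with enzyme and 100% = buffer with substrate but no TDP2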
Target sequence (O95551 whole entry, looked up): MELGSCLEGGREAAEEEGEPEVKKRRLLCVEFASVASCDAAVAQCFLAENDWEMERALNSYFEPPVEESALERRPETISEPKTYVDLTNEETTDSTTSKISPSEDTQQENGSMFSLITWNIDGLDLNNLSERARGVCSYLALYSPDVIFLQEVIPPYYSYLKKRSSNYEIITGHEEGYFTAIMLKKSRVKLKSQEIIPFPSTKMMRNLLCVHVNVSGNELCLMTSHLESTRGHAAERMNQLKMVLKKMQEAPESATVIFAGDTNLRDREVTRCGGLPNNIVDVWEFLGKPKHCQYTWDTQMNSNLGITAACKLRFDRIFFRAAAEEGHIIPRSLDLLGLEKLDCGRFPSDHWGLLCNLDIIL
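Evaluation: % inhibition relative to enzyme-containing and enzyme-free wells. Material: recombinant human TDP2. Benchmarks: enzyme-free and DMSO wells. Timing: enzyme reaction with compound for 2 h at 37 °C. Compound dosing: 12.8 µM only. Measured by: p-Nitrophenol epi absorbance. Reagent: T5PNP substrate at 5 mM, a TopII-DNA adduct mimic. Replication: single well per compound.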
LEDGF integ inh – blocks HIV-1 LEDGF/p75-dependent DNA integration; TR-FRET IN-LEDGF/p75 DNA integration, Eu/Cy5; inhibition, % at 3.7 µM; 370,000 tested, 0.64% active;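 active means inhibition above the screen-wide mean plus 3 SD, cut at about 13% in these data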;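 further: signal is the Cy5 over europium emission ratio at 671 and 618 nm; 0% = plate median of compound wells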
ARFGAP1 inh – inhibits rat ARF GTPase activating protein 1; inhibition, % at 16.5 µM; Arfgap1-stimulated ARF1 GTP hydrolysis, GDP FP detection; AID 651572; 360,000 tested, 0.26% active;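 active means inhibition above a per-plate limit, mean inhibition of low control wells plus 3 SD, cut at about 25% in these data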;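 further: 0% = DMSO wells with enzyme and 100% = wells lacking Arfgap1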
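System: truncated rat Arfgap1 GAP domain / Medium: HEPES-based buffer, pH 7.5 / Also added: N-terminally truncated human ARF1-GTP substrate / Incubation: enzyme reaction 120 min at 25 °C after 20 min preincubation / Measured by: FP of antibody-bound GDP Alexa 633 tracer, ex 620/em 688 nm / Replicates: singlicate, each compound tested once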
Casp6 inh – caspase-6 (human) enzyme inhibition | 350,000 tested, 0.53% active | inhibition, % at 12.5 µM | purified caspase-6, Z-VEID-R110 cleavage fluorescence | P55212;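 active means mean inhibition across replicates at least about 35%, with every replicate also reaching that limit, limit read from the data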;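 further: 0% = median of neutral control wells and 100% = no fluorescence left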
ASAP1 GAP inh – blocks human ASAP1-stimulated Arf1 GTP hydrolysis | GDP FP detection | inhibition, % at 16.5 µM | 360,000 tested, 0.19% active; in the data active means inhibition above about 25%;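 further: 0% = vehicle with enzyme and substrate and 100% = no enzyme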
Target sequence (Q9ULH1 325-724 limits assumed): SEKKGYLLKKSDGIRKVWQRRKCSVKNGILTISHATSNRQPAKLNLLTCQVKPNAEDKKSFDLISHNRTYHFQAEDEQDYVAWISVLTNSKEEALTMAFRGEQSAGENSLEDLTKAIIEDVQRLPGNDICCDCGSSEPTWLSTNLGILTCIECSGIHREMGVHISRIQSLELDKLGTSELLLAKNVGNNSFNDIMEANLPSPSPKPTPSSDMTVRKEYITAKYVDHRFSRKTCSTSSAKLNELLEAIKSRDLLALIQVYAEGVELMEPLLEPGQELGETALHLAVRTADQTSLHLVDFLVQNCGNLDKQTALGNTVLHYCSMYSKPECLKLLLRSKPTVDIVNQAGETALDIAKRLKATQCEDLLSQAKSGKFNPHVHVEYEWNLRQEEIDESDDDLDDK
Starred values were filed as active, the others as inactive.

Results for O=S(=O)(c1ccc2ccccc2c1)N1CCCCCC1 ?
TDP2 inh: 9.9; LEDGF integ inh: -5.8; ARFGAP1 inh: -0.7; Casp6 inh: -1.7; ASAP1 GAP inh: 9.4

Results for O=C(O)c1cccc(-n2cccc2/C=C2\NC(=O)N(Cc3ccc(F)cc3)C2=O)c1 ?
TDP2 inh: 5.0; LEDGF integ inh: 1.9; ARFGAP1 inh: -8.4; Casp6 inh: 71.5*; ASAP1 GAP inh: -0.1

What do the screens show for `Cc1ccc(S(=O)(=O)/N=C2/NC(=O)/C(=C/c3cc([N+](=O)[O-])ccc3O)S2)cc1`?
TDP2 inh: -10.6; LEDGF integ inh: 9.8; ARFGAP1 inh: -6.7; Casp6 inh: 37.2*; ASAP1 GAP inh: -4.8

What do the screens show for `CCS(=O)(=O)Nc1cccc(C2=NN(S(=O)(=O)c3ccccc3)C(c3ccco3)C2)c1` (stereo unspecified)?
TDP2 inh: -19.1; LEDGF integ inh: -3.6; ARFGAP1 inh: -8.5; Casp6 inh: -0.2; ASAP1 GAP inh: -13.9

Results for Cc1ccc(NC(=O)N/C=C/c2ccco2)cc1 ?
TDP2 inh: -2.0; LEDGF integ inh: 14.4*; ARFGAP1 inh: -3.7; ASAP1 GAP inh: 3.9

How did CN(C(=S)NC(=O)C12CC3CC(CC(C3)C1)C2)c1ccc(O)cc1 do in these assays?
TDP2 inh: 18.7; LEDGF integ inh: 15.3*; ARFGAP1 inh: -1.9; Casp6 inh: 18.1; ASAP1 GAP inh: 0.6

Results for Cc1ccccc1-c1cnc(C(O)c2ccccc2)[nH]1 (stereo unspecified) ?
TDP2 inh: 6.7; LEDGF integ inh: 0.2; ARFGAP1 inh: -7.2; Casp6 inh: -1.2; ASAP1 GAP inh: -8.4

Results for CCCCCn1c(=NC(=O)c2cccnc2)c(C#N)cc2c(=O)n3cccc(C)c3nc21 ?
TDP2 inh: -14.5; LEDGF integ inh: -5.8; ARFGAP1 inh: 15.6; Casp6 inh: 3.7; ASAP1 GAP inh: -16.9

How did Cc1cc(NCCCCCCCNc2cc(C)nc3cc([N+](=O)[O-])ccc23)c2ccc([N+](=O)[O-])cc2n1 do in these assays?
TDP2 inh: -21.2; LEDGF integ inh: 0.5; ARFGAP1 inh: active; Casp6 inh: -45.6; ASAP1 GAP inh: 107.6*

Results for CC1(C)c2[nH]c3ccccc3c2C[C@@H]2C(=O)N(c3cc(F)ccc3F)C(=O)N21 ?
TDP2 inh: 10.8; LEDGF integ inh: 1.8; ARFGAP1 inh: 8.7; ASAP1 GAP inh: 27.5*

How did O=C(CCN1C(=O)/C(=C/c2ccccc2Cl)SC1=S)Nc1ccccc1C(=O)O do in these assays?
TDP2 inh: 4.6; LEDGF integ inh: 4.5; ARFGAP1 inh: 0.0; Casp6 inh: 1.0; ASAP1 GAP inh: -7.6

Results for CCOc1ccc(S(=O)(=O)Nc2ccc(C(=O)N/N=C/c3c(C)nn(-c4ccccc4)c3N3CCCC3)cc2)cc1 ?
TDP2 inh: -7.3; LEDGF integ inh: -5.5; ARFGAP1 inh: -5.2; Casp6 inh: 62.2*; ASAP1 GAP inh: 10.6

How did COc1ccccc1/C=C/C=N/NC(=O)Cc1cccn1C do in these assays?
TDP2 inh: 8.1; LEDGF integ inh: 4.0; ARFGAP1 inh: -11.6; Casp6 inh: -0.8; ASAP1 GAP inh: -0.1

Results for COc1ccc(NC(=O)N(C)C[C@@H]2Oc3ncc(C#CC(C)C)cc3C(=O)N([C@H](C)CO)C[C@H]2C)cc1 ?
Casp6 inh: 2.6

Results for C=CCNC(=O)CSc1nc2sc3c(c2c(=O)n1CCCOC)CCC3 ?
TDP2 inh: -1.6; LEDGF integ inh: -0.5; ARFGAP1 inh: 9.6; Casp6 inh: -3.4; ASAP1 GAP inh: 2.0

How did O=C(CCCN1C(=O)/C(=C\c2ccco2)SC1=S)Nc1ccc2ccccc2c1 do in these assays?
TDP2 inh: 3.2; LEDGF integ inh: 1.0; ARFGAP1 inh: 3.9; Casp6 inh: 8.2; ASAP1 GAP inh: 1.4

What do the screens show for `Cc1ccc(-c2csc(NC(=O)c3cccc(C)c3)c2C(=O)O)cc1`?
TDP2 inh: -6.8; LEDGF integ inh: -1.4; ARFGAP1 inh: -3.3; Casp6 inh: -1.0; ASAP1 GAP inh: -7.5

What do the screens show for `O=C(O)c1cc(S(=O)(=O)NCC2COc3ccccc3O2)ccc1Cl` (stereo unspecified)?
TDP2 inh: 15.1; LEDGF integ inh: -1.1; ARFGAP1 inh: -4.0; Casp6 inh: -0.2; ASAP1 GAP inh: -3.9

How did c1cnc2c(c1)ccc1cccnc12 do in these assays?
TDP2 inh: -3.2; LEDGF integ inh: -8.5; ARFGAP1 inh: 5.7; Casp6 inh: -10.2; ASAP1 GAP inh: -4.9

What do the screens show for `CCOC(=O)C1=C(C)Nc2ncnn2C1c1ccc2c(c1)OCO2` (stereo unspecified)?
TDP2 inh: 14.7; LEDGF integ inh: 2.2; ARFGAP1 inh: -6.1; Casp6 inh: 6.1; ASAP1 GAP inh: -1.5

What do the screens show for `O=C1CCCc2ccccc2N1Cc1ccc(Cl)cc1Cl`?
TDP2 inh: -7.1; LEDGF integ inh: -3.0; ARFGAP1 inh: -8.0; ASAP1 GAP inh: 5.0

How did Cc1ccc(OCC(=O)c2c(N)n(C)c(=O)n(C)c2=O)c([N+](=O)[O-])n1 do in these assays?
TDP2 inh: -4.5; LEDGF integ inh: 12.4; ARFGAP1 inh: -4.1; Casp6 inh: 35.1*; ASAP1 GAP inh: 0.9

What do the screens show for `CC(C)(C)NC(=O)C(OC(=O)c1ccco1)c1ccccc1F` (stereo unspecified)?
TDP2 inh: 2.9; LEDGF integ inh: -1.1; ARFGAP1 inh: 9.5; Casp6 inh: 0.0; ASAP1 GAP inh: -6.6

What do the screens show for `COc1ccc(C(=O)Nc2c(F)c(F)c(F)c(F)c2F)cc1OC`?
TDP2 inh: 4.1; LEDGF integ inh: -1.9; ARFGAP1 inh: 0.3; Casp6 inh: 3.2; ASAP1 GAP inh: -2.9

What do the screens show for `NC(=O)C1CCN(C2=C(NS(=O)(=O)c3ccccc3)C(=O)c3ccccc3C2=O)CC1`?
TDP2 inh: 9.3; LEDGF integ inh: 0.5; ARFGAP1 inh: 4.8; Casp6 inh: 9.0; ASAP1 GAP inh: -6.3

How did COc1ccccc1NC(=O)C(C)OC(=O)CCC1CCCCC1 (stereo unspecified) do in these assays?
TDP2 inh: -6.2; LEDGF integ inh: 1.9; ARFGAP1 inh: -10.0; Casp6 inh: 52.6*; ASAP1 GAP inh: -1.9

How did COc1ccccc1C1C2=C(N=c3s/c(=C/c4cccc(OCC(=O)O)c4)c(=O)n31)c1ccccc1CC2 (stereo unspecified) do in these assays?
TDP2 inh: -6.6; LEDGF integ inh: 2.8; ARFGAP1 inh: -1.6; Casp6 inh: 37.9*; ASAP1 GAP inh: -3.0

What do the screens show for `O=C(c1ccc(=O)oc1)N1CCCc2ccccc21`?
TDP2 inh: 5.9; LEDGF integ inh: 21.5*; ARFGAP1 inh: 7.7; ASAP1 GAP inh: -11.2

What do the screens show for `O=C1N/C(=C/c2cccn2-c2ccc(F)cc2)C(=O)N1Cc1ccccc1`?
TDP2 inh: 2.6; LEDGF integ inh: 3.0; ARFGAP1 inh: 3.1; ASAP1 GAP inh: -8.0

Results for CC(C)(C)c1ccc(C(=O)NC(=S)N2CCCCCC2)cc1 ?
TDP2 inh: 17.7; LEDGF integ inh: 20.5*; ARFGAP1 inh: -6.1; Casp6 inh: -4.2; ASAP1 GAP inh: -11.3

Results for COc1ccc(-c2nnnn2-c2ccc(F)cc2F)cc1 ?
TDP2 inh: 10.3; LEDGF integ inh: -2.5; ARFGAP1 inh: 3.6; Casp6 inh: -1.8; ASAP1 GAP inh: -0.8

How did O=C(OC1CCOC1=O)c1ccc(Cl)c(S(=O)(=O)N2CCOCC2)c1 (stereo unspecified) do in these assays?
TDP2 inh: -4.6; LEDGF integ inh: 2.1; ARFGAP1 inh: -1.3; Casp6 inh: 40.4*; ASAP1 GAP inh: -20.9

Bioassay records deposited in PubChem by several laboratories.
